# Several values for one entry are separate records, joined by “and”; a condition that tells them apart may be missing. Equal values may be shown once.
# Legend:
# MRP2 = MRP2 (Homo sapiens, UniProt Q92887); test: CDF directional; format: cell-based
# [1] = tested on: esterase-mediated conversion of CDFA to CDF; test: CDFA hydrolysis to CDF by Caco-2 cells; format: cell-based, human; details: 100 μM compound
# In short: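 Caco-2 cells from ATCC, used at passages 35–55, grown in DMEM with 10% FBS, 1% non-essential amino acids, 1 mM sodium pyruvate and 2 mM L-glutamine at 37°C in 5% CO2. CDFA was taken from a 5 mM stock in 1:1 DMSO:ethanol. CDF formation was expressed as specific activity per mg protein under initial-rate conditions, N = 3 per condition.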
# MRP2 and/or MRP3 = test: Net CDF uptake into Caco-2 grown on 24-well plates after CDFA exposure; format: cell-based, human; details: 100 μM compound, 30 min with 5 μM CDFA, cells on plastic
# [2] = tested on: genistein conjugative metabolism; test: Genistein conjugative metabolism; format: in vitro ADME, human
# Caco-2 [3] = test: Lucifer yellow permeability in Caco-2; format: in vitro ADME, human; details: control vs in the presence of 50 μM glyceollin
# Caco-2 [4] = test: Genistein conjugate metabolite excretion from Caco-2; format: in vitro ADME, human
# Sequence of MRP2 (Q92887 whole entry): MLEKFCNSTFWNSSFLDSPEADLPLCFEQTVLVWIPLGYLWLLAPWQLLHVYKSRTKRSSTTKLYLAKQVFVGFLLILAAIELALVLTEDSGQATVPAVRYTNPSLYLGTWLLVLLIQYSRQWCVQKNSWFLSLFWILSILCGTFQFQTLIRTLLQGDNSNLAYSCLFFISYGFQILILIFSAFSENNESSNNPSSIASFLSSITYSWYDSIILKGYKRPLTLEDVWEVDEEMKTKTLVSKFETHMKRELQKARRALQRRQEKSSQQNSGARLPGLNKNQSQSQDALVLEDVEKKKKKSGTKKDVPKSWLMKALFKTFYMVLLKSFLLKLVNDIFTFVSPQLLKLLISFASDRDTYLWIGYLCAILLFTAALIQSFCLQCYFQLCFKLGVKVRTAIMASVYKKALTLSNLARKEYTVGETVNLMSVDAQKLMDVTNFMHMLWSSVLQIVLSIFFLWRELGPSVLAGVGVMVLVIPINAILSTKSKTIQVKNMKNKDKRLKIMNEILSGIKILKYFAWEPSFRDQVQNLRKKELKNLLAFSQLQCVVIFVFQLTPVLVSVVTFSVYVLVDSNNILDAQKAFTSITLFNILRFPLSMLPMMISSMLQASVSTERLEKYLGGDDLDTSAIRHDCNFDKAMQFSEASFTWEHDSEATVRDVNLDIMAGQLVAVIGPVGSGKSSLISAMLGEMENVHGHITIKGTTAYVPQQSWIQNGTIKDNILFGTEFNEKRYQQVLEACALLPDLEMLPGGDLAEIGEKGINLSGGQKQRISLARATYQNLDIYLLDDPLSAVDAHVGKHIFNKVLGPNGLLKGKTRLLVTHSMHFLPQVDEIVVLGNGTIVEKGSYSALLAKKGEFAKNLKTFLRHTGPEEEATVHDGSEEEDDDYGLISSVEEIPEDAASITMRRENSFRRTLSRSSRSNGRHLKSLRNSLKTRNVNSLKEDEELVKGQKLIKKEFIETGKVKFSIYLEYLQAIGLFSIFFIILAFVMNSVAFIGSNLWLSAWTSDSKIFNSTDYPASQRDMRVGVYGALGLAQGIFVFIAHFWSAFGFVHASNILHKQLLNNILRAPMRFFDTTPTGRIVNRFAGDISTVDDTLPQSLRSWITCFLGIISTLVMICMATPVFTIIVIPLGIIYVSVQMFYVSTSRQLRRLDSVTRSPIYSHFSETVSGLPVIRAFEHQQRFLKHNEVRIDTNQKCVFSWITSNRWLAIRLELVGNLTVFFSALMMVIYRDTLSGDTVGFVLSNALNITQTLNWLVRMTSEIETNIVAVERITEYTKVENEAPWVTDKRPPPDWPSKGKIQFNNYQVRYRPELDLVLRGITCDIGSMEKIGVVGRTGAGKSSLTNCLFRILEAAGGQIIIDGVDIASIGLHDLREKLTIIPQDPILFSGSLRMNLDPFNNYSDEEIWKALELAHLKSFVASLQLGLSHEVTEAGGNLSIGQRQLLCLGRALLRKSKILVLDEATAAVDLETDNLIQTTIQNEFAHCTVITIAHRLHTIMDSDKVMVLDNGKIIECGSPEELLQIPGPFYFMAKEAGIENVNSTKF
compound,measurement,setting,value
"5 (and 6)-Carboxy-2′,7′-dichloroflourescein [CDF]","CDF permeability, BA direction vs. AB direction","MRP2; control conditions, no inhibitor",3.7 ± 0.36 fold
CN(C)C(=O)CCSC(SCCC(=O)O)c1cccc(/C=C/c2ccc3ccc(Cl)cc3n2)c1 (stereo not drawn) [MK-571],rate of esterase-mediated conversion of CDFA to CDF,[1],did not alter
same,CDFA hydrolysis specific activity (initial rate),"[1]; 5 μM CDFA, control 6.0",8.5 nM/min/mg protein
same,CDF uptake,MRP2 and/or MRP3,significant reduction
same,CDF AB directional transport,MRP2; 100 μM compound vs control,statistically significant increase
same,CDF BA directional transport,MRP2; 100 μM compound vs control,statistically significant reduction
same,CDF cell concentration at the conclusion of the 2-hour incubation,"MRP2; 100 μM compound, both transport directions",reduced
same,IC50 for reduction of CDF BA/AB permeability ratio,"MRP2; 10, 30 or 100 μM compound",22 µM
O=c1c(-c2ccc(O)cc2)coc2cc(O)cc(O)c12 [genistein],"fraction of genistein metabolized to conjugates (Fm), average","[2]; control vs 30 μM glyceollin, average of two experiments",47% ± 10.5% and 47%
Lucifer yellow,lucifer yellow permeability,Caco-2 [3],0.13 ± 0.035 × 10^-5 cm/s
glyceollin,apical metabolite excretion rate,Caco-2 [4],6.5 ± 0.61 × 10^-5 nmoles/sec
same,intracellular genistein conjugates,[2]; Caco-2,9 ± 2.7 pmoles/filter

# Reference: publication PMC4761526 (Journal of pharmaceutical sciences, 2016)
